Measured values published in ChEMBL document CHEMBL1156796, “Design, synthesis, and antihepatitis B virus activities of novel 2-pyridone derivatives” (J Med Chem, 2010).

How the values were obtained:
Hepatitis B virus [1] = assay: Antiviral activity against HBV infected in human HepG2(2.2.15) cells assessed as inhibition of HBeAg level after 9 days by ELISA; format: functional, organism-based; conditions: HepG2 2.2.15, 216 h
[2] = Selectivity index, ratio of CC50 for human HepG2(2.2.15) cells to IC50 for HBV infected in human HepG2(2.2.15) cells assessed as inhibition of HBsAg; format: functional
Procedure, shortened: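 MTT at 5 g/L added 4 h before lysis in 10% SDS/50% DMF, pH 7.2, with OD read at 570 nm. IC50: HBsAg in day-9 supernatants measured by ELISA. SI = CC50/IC50.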

Hepatitis B virus [3] = assay: Antiviral activity against HBV infected in human HepG2(2.2.15) cells assessed as inhibition of HBsAg level after 9 days by ELISA; format: functional, organism-based; conditions: HepG2 2.2.15, 216 h
[4] = Selectivity index, ratio of CC50 for human HepG2(2.2.15) cells to IC50 for HBV infected in human HepG2(2.2.15) cells assessed as inhibition of HBeAg; format: functional
[5] = Cytotoxicity against human HepG2(2.2.15) cells; format: cell-based
[6] = Selectivity index, ratio of CC50 for human HepG2(2.2.15) cells to IC50 for HBV infected in human HepG2(2.2.15) cells assessed as inhibition of HBV DNA replication; format: functional
Hepatitis B virus [7] = assay: Antiviral activity against HBV infected in human HepG2(2.2.15) cells assessed as inhibition of HBV DNA replication after 9 days by PCR; format: functional, organism-based
Hepatitis B virus [8] = assay: Antiviral activity against HBV infected in human HepG2(2.2.15) cells assessed as inhibition of HBV DNA replication after 9 days by PCR relative to adefovir; format: functional
Procedure, shortened: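 HepG2 2.2.15 cells treated with different dosages of compound; culture supernatants collected nine days after treatment. IC50 taken as the concentration giving 50% inhibition of HBV DNA replication.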

[9] = Hepatitis B virus, HepG2 2.2.15, 216 h, read-out: IC50

Structure (SMILES) | IC50 (Hepatitis B virus [1]) | Ratio CC50/IC50 [2] | IC50 (Hepatitis B virus [3]) | Ratio CC50/IC50 [4] | CC50 [5] | Ratio CC50/IC50 [6] | IC50 (Hepatitis B virus [7]; [9]) | IC50 (Hepatitis B virus [7]; hepg2 2.2.15) | fold change (FC) (Hepatitis B virus [8])
COc1ccc(/C(=N/Cc2ccc(F)cc2)c2ccc(=O)n(Cc3ccc(F)cc3)c2)c(O)c1 | > 86.9 µM | <0.12 | > 86.9 µM | <0.12 | 10 µM | 0.15 | 64.5 µM |  | 
COc1ccc(C(=O)c2ccc(=O)n(-c3cc(C)ccc3C)c2)c(O)c1 | 38 µM | 0.04 | 13 µM | 0.01 | 0.5 µM | 1 | 0.5 µM |  | 
COc1ccc(C(=O)c2ccc(=O)n(-c3ccc(Cl)cc3)c2)c(O)c1 | 1.6 µM | 2.69 | 61 µM | 102.5 | 164 µM | 26.45 | 6.2 µM |  | 
COc1ccc(C(=O)c2ccc(=O)n(-c3ccc(C)cc3)c2)c(O)c1 | 2 µM |  | > 119 µM | >59.7 | > 119 µM | >23.9 | 5 µM |  | 
COc1ccc(C(=O)c2ccc(=O)n(-c3ccc(C(C)=O)cc3)c2)c(O)c1 | 774 µM | <1.21 | > 110 µM | 0.17 | 133 µM | 11.88 | 11.2 µM |  | 
CCCCn1cc(C(=O)c2ccc(OC)cc2O)ccc1=O | > 133 µM | <0.5 | > 133 µM | <0.5 | 67 µM | 2.34 | 28.6 µM |  | 
COc1ccc(C(=O)c2ccc(=O)n(-c3ccc([N+](=O)[O-])cc3)c2)c(O)c1 | > 109 µM | <1.07 | > 109 µM | <1.07 | 177 µM |  |  | Not Active | 
COc1ccc(C(=O)c2ccc(=O)n(C3CCCCC3)c2)c(O)c1 | 0.73 µM | 0.15 | 99 µM | 20.55 | 15 µM | 0.15 | 99.6 µM |  | 
COc1ccc(C(=O)c2ccc(=O)n(-c3ccccc3)c2)c(O)c1 | 76 µM | 1.02 | 176 µM | 2.36 | 179 µM | 8.95 | 20 µM |  | 
C=CC/N=C(\c1ccc(=O)n(CC=C)c1)c1ccc(OC)cc1O | 40 µM | 0.2 | 98 µM | 0.5 | 20 µM | 1.67 | 12 µM |  | 
COc1ccc(C(=O)c2ccc(=O)n(/C=C/Nc3cccc4ccccc34)c2)c(O)c1 | > 97 µM | 3.17 | 77 µM | <2.5 | 244 µM | <0.67 | > 364 µM |  | 
COc1ccc(/C(=N/Cc2ccc(F)c(F)c2)c2ccc(=O)n(Cc3ccc(F)c(F)c3)c2)c(O)c1 | > 403 µM | 0.41 | 496 µM | <0.5 | 201 µM | 2.07 | 97.5 µM |  | 
C=CCn1cc(C(=O)c2ccc(OC)cc2O)ccc1=O | 58 µM | 0.84 | 276 µM | 4 | 232 µM | 2.3 | 101 µM |  | 
Nc1ncnc2c1ncn2CCOCP(=O)(O)O [ADEFOVIR] | 286 µM | 1.77 | 305 µM | 1.89 | 540 µM | 1044.5 | 0.517 µM |  | 
COc1ccc(/C(=N/Cc2cccc(F)c2)c2ccc(=O)n(Cc3cccc(F)c3)c2)c(O)c1 | 0.5 µM | 0.62 | 13 µM | 16 | 8 µM | 3.81 | 2.1 µM |  | 
COc1ccc(C(=O)c2ccc(=O)n(C(C)C)c2)c(O)c1 | > 846 µM | 0.82 | 846 µM | <0.82 | 696 µM | 4.09 | 170 µM |  | 
COc1ccc(/C(=N/Cc2ccc(F)cc2F)c2ccc(=O)n(Cc3ccc(F)cc3F)c2)c(O)c1 | 40 µM | 0.77 | 13 µM | 0.25 | 10 µM | 3.33 | 3 µM |  | 
COc1ccc(/C(=N/C2CCCCC2)c2ccc(=O)n(C3CCCCC3)c2)c(O)c1 | 71 µM | 1.93 | 201 µM | 5.45 | 387 µM | 96.75 | 4 µM |  | 

Structure (SMILES) | IC50 (Hepatitis B virus [1]) | Ratio CC50/IC50 [2] | IC50 (Hepatitis B virus [3]) | Ratio CC50/IC50 [4] | CC50 [5] | Ratio CC50/IC50 [6] | IC50 (Hepatitis B virus [7]; [9]) | IC50 (Hepatitis B virus [7]; hepg2 2.2.15) | fold change (FC) (Hepatitis B virus [8])
COc1ccc(/C(=N/C(C)C)c2ccc(=O)n(C(C)C)c2)c(O)c1 | 54 µM |  | > 122 µM | >2.26 | > 122 µM |  | > 122 µM |  | 
COc1ccc(/C(=N/Cc2ccc(C)cc2)c2ccc(=O)n(Cc3ccc(C)cc3)c2)c(O)c1 | > 118 µM | <0.17 | > 118 µM | <0.17 | 20 µM | 0.92 | 21.7 µM |  | 
CCCC/N=C(\c1ccc(=O)n(CCCC)c1)c1ccc(OC)cc1O | 56 µM | 0.5 | 111 µM | 1 | 56 µM | 466.67 | 0.12 µM |  | 4
CCC/N=C(\c1ccc(=O)n(CCC)c1)c1ccc(OC)cc1O | > 122 µM | <1 | > 122 µM | <1 | 120 µM | 3.55 | 33.8 µM |  | 
COc1ccc(/C(=N/C2CC2)c2ccc(=O)n(C3CC3)c2)c(O)c1 | 10 µM | 1.33 | 123 µM | 16.4 | 164 µM | <0.35 | > 462 µM |  | 
COc1ccc(C(=O)c2ccc(=O)n(-c3ccccc3OC)c2)c(O)c1 | 49 µM |  | > 114 µM | >2.3 | > 114 µM | >1.5 | 76 µM |  | 
COc1ccc(/C(=N/Cc2ccccc2)c2ccc(=O)n(Cc3ccccc3)c2)c(O)c1 | 4.4 µM | 2.55 | 40 µM | 23.18 | 102 µM | 3.24 | 31.5 µM |  | 
CCOc1ccc(-n2cc(C(=O)c3ccc(OC)cc3O)ccc2=O)cc1 | 55 µM |  | > 110 µM | >1.99 | > 110 µM | >532 | 0.206 µM |  | 
COc1ccc(-n2cc(C(=O)c3ccc(OC)cc3O)ccc2=O)cc1 | 222 µM |  | > 114 µM | 1.56 | 346 µM | 66.54 | 5.2 µM |  | 
COc1ccc(C(=O)c2ccc(=O)n(-c3ccc(F)cc3)c2)c(O)c1 | > 118 µM |  | > 118 µM |  | > 118 µM | >1.2 | 98.3 µM |  | 
COc1ccc(C(=O)c2ccc(=O)n(-c3ccccc3C)c2)c(O)c1 | 0.1 µM | >6.63 | 18 µM | >1194 | > 119 µM | >10.85 | 11 µM |  | 
CCCCCn1cc(C(=O)c2ccc(OC)cc2O)ccc1=O | 39 µM | 1.72 | 46 µM | 2.03 | 79 µM | 3.95 | 20 µM |  | 
CCCCC/N=C(\c1ccc(=O)n(CCCCC)c1)c1ccc(OC)cc1O | 5 µM | 3.38 | 29 µM | 19.6 | 98 µM | 3.27 | 30 µM |  | 
COc1ccc(C/N=C(\c2ccc(=O)n(Cc3ccc(OC)cc3)c2)c2ccc(OC)cc2O)cc1 | 2 µM | 0.89 | 36 µM | 16 | 32 µM | 32 | 1 µM |  | 
COc1ccc(/C(=N/Cc2ccccc2F)c2ccc(=O)n(Cc3ccccc3F)c2)c(O)c1 | 30 µM | 0.71 | 72 µM | 1.7 | 51 µM | 0.55 | 92.6 µM |  | 
COc1ccc(C(=O)c2ccc(=O)n(-c3cccc(C)c3)c2)c(O)c1 | 0.3 µM | 5.48 | 29 µM | 530 | 159 µM | 198.75 | 0.8 µM |  | 
CCCn1cc(C(=O)c2ccc(OC)cc2O)ccc1=O | 46.3 µM |  | > 139 µM | 2.83 | 131 µM | 3.93 | 33.3 µM |  | 
